Measurements from PubChem BioAssay AID588682 (Southern Research Specialized Biocontainment Screening …, 2011).
Active and inactive are the calls of the source.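 Rule for the calls: active = inhibition of 30% or more at any tested concentration; inactive = the rest.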

The molecules below were run on M17 leucyl aminopeptidase (Plasmodium falciparum 3D7) (assay: PfM17LAP leucine aminopeptidase inhibitors, dose response, counter-screen for PfM1AAP inhibitor project, biochemical, QFRET (AID 588682)). Settings: recombinant PfM17LAP, H-Leu-NHMec fluorogenic cleavage; series mostly up to 100 µM; inhibition: at the top concentration.
Procedure, shortened: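 Assay system – recombinant PfM17LAP enzyme · Amount – 5 µg/mL rPFM17LAP enzyme · Medium – Tris pH 7.5 plus 2 mM CoCl2 · Also added – NHMec-releasing fluorogenic peptide substrate at 0.1 mM · Dosing – 100–0.2 µM compound series · Incubation – 90 min, room temperature · Technique – NHMec fluorescence, excitation 370 nm, emission 460 nm · Read-out – % enzyme inhibition · Replicates – triplicate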

| SMILES | inhibition |
| --- | --- |
| CC(C)(C)c1ccc(-c2ccc(S(=O)(=O)N3CCC(C(=O)NCc4ccc5c(c4)OCO5)CC3)s2)cc1 | 3.33% (inactive) |
| COc1ccc(-c2ccc(S(=O)(=O)N3CCC(C(=O)NCc4ccc5c(c4)OCO5)CC3)s2)cc1 | -148% (inactive) |
| CC(=O)Nc1cccc(-c2ccc(S(=O)(=O)N3CCC(C(=O)NCc4ccc5c(c4)OCO5)CC3)s2)c1 | -15.5% (inactive) |
